# Key:
# [1] = Protein binding in human serum; type: ADME, cell-free; details: read-out: PB
# [2] = biological target: T1, Broad substrate specificity ATP-binding cassette transporter ABCG2 (Rattus norvegicus, UniProt Q80W57); test: Activity at rat ABCG2 expressed in MDCK cells assessed as asymmetrical efflux ratio of permeability at 25 uM after 1 hr; type: ADME, cell-based
# T1 sequence (Q80W57 whole entry): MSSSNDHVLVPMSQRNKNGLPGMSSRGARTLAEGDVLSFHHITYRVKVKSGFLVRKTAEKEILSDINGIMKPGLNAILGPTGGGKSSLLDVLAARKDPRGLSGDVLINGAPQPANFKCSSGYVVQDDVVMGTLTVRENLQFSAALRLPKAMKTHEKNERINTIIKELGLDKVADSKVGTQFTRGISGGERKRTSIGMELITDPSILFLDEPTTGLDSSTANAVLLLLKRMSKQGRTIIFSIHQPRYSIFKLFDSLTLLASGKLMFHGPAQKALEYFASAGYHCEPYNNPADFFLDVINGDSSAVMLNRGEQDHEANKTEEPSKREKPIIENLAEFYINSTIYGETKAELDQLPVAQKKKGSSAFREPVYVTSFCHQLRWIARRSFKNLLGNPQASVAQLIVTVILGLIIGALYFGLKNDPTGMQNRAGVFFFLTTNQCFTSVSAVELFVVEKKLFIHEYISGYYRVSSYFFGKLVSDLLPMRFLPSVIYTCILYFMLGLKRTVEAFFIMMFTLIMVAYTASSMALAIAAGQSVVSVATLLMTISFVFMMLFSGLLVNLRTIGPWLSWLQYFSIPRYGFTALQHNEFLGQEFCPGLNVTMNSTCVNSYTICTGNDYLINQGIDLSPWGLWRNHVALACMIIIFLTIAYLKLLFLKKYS
# Outline: (§1)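 Rat Abcg2-transfected and empty-vector MDCKII cells seeded at 1.0×10^6 cells/well on 3.0 μm Transwell filters, grown 4 days to TEER >200 Ω·cm². Racemic pantoprazole donor at 25 μM, 37°C, 5% CO2. Receiver sampled at 1, 2, 3, 4 h; [³H]mannitol checked monolayer integrity. Efflux ratio taken at 1 h from initial rates; n=3.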
# [3] = Fraction unbound in jugular and femoral vein-cannulated lactating Sprague-Dawley rat whole milk at 0.4 mg/ml, iv administered as infusion after 8 hrs by equilibrium dialysis method; type: ADME, organism-based
# Outline: (§2)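 Equilibrium dialysis of rat serum and milk against 0.133 M phosphate buffer (serum pH 7.45, milk pH 6.8), 8 h at 37°C, in 0.5 ml cells. Serum levels used were those seen in the infusion study. Both sides measured by LC-MS. n=4.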
# [4] = system: Rattus norvegicus; test: (§3) Clearance in jugular and femoral vein-cannulated lactating Sprague-Dawley rat at 0.4 mg/ml, iv administered as infusion; type: ADME, organism-based; details: in vivo
# Outline: (§4)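 Lactating Sprague-Dawley rats on days 10–12 postpartum, jugular and femoral cannulated under ketamine/xylazine. Crossover design: i.v. bolus of GF120918 (10 mg/kg in DMSO) or DMSO 10 min before an 8 h i.v. infusion of racemic drug in saline (0.4 mg/ml/h). Enantiomers measured by chiral LC-MS. Clearance = infusion rate / mean serum level over 2–8 h. M/S = 8 h milk level / serum level. n=5.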
# [5] = Drug uptake in jugular and femoral vein-cannulated lactating Sprague-Dawley rat milk at 0.4 mg/ml, iv administered as infusion after 8 hrs by LC-MS analysis in presence of GF120918; type: ADME, organism-based; details: in vivo
# Outline: (§5)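 Lactating Sprague-Dawley rats on days 10–12 postpartum, cannulated. i.v. bolus of GF120918 (10 mg/kg in DMSO) or DMSO alone, then 10 min later an 8 h i.v. infusion of racemic drug in saline (0.4 mg/ml/h). Serum sampled at 2, 4, 6, 8 h. Milk collected by manual expression under light ketamine anesthesia at 8 h. Isomers quantified by LC-MS with zonisamide internal standard. n=5.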
# [6] = system: Serum; test: (§6) Fraction unbound in jugular and femoral vein-cannulated lactating Sprague-Dawley rat serum at 0.4 mg/ml, iv administered as infusion after 8 hrs by equilibrium dialysis method; type: ADME, organism-based; details: in vivo, 8 h; outline: as §2
# [7] = system: MDCK; test: Asymmetrical efflux ratio of permeability in MDCK cells at 25 uM after 1 hr; type: ADME, cell-based, Canis lupus familiaris; details: dog; outline: as §1
# [8] = system: Serum; test: (§7) Drug uptake in jugular and femoral vein-cannulated lactating Sprague-Dawley rat serum at 0.4 mg/ml, iv administered as infusion after 2 hrs by LC-MS analysis; type: ADME, organism-based; details: in vivo, 2 h; outline: as §5
# [9] = Drug uptake in jugular and femoral vein-cannulated lactating Sprague-Dawley rat milk at 0.4 mg/ml, iv administered as infusion after 8 hrs by LC-MS analysis; type: ADME, organism-based; details: in vivo; outline: as §5
# [10] = as §3; type: ADME, organism-based; details: female, Sprague-Dawley, in vivo, 0.4 mg/ml; outline: as §4
# [11] = system: Serum; test: Drug uptake in jugular and femoral vein-cannulated lactating Sprague-Dawley rat serum at 0.4 mg/ml, iv administered as infusion after 2 hrs by LC-MS analysis in presence of GF120918; type: ADME, organism-based; details: in vivo; outline: as §5
# [12] = as §6; type: ADME, organism-based; details: female, Sprague-Dawley, serum, 0.4 mg/ml; outline: as §2
# [13] = Dissociation constant, pKa of the compound; type: physicochemical
# [14] = as §7; type: ADME, organism-based; details: female, Sprague-Dawley, serum, 0.4 mg/ml, read-out: Drug uptake; outline: as §5
# [15] = Ratio of drug level in milk to serum in jugular and femoral vein-cannulated lactating Sprague-Dawley rat at 0.4 mg/ml, iv administered as infusion in presence of GF120918; type: ADME, organism-based; details: female, with GF120918
SMILES,fraction unbound [1],Ratio [2],"Fu ([3]; in vivo, 8 h) [%]",CL [4] [mL/min/kg],Drug uptake [5] [µg/mL],Fu [6] [%],Ratio [7],Drug uptake [8] [µg/mL],Drug uptake [9] [µg/mL],"fraction unbound at 8 h ([3]; female, Sprague-Dawley, whole milk, 0.4 mg/ml)",clearance [10] [mL/min/kg],Drug uptake [11] [%],fraction unbound at 8 h [12],pKa [13],concentration at 2 h [14] [ng/mL],Kp [15]
COc1ccnc(C[S+]([O-])c2nc3ccc(OC(F)F)cc3[nH]2)c1OC (centres undefined) [PANTOPRAZOLE SODIUM],< 0.02,–,–,–,–,–,–,–,–,–,–,–,–,–,–,–
COc1ccnc(C[S+]([O-])c2nc3cc(OC(F)F)ccc3[n-]2)c1OC.O.[Na+] (stereo in doubt; (+)) [PANTOPRAZOLE SODIUM],–,5.15,26,9.5,0.53,2.33,0.9,1.2,0.64,–,–,–,–,–,–,–
COc1ccnc(C[S+]([O-])c2nc3cc(OC(F)F)ccc3[n-]2)c1OC.O.[Na+] (stereo in doubt; (-)) [PANTOPRAZOLE SODIUM],–,1.51,–,–,1.1,–,–,–,2.26,0.271,7.33,37,0.0238,3.9,1630,0.5
